In ChEMBL document CHEMBL1221230, “Inhibition of eukaryotic translation elongation by cycloheximide and lactimidomycin” (Nat Chem Biol, 2010):
Activity calls are given as the source filed them. The rule behind the calls is not given here.

Tests used:
Saccharomyces cerevisiae [1] = test: Fold resistance, ratio of IC50 Saccharomyces cerevisiae J407alpha expressing ribosomal protein cyh2 and harboring mutation in rpl28 to IC50 for Saccharomyces cerevisiae J47alpha; format: functional
Method in brief: (§1)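 Four isogenic S. cerevisiae strain pairs, each differing only by presence or absence of cyh2, exposed to varying compound concentrations; growth read by optical density; IC50 derived per strain, resistance as ratio between paired strains.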

HCC1937 = test: Anticancer activity against human HCC1937 cells after 24 hrs by [3H]thymidine incorporation assay; format: functional, cell-based
HEK-293T [2] = test: Effect on polyribosome profiling in human HEK293T cells assessed as accumulation of 80S ribosomes at 50 uM after 30 mins by spectrophotometry; format: functional, cell-based
Method in brief: (§2)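 HEK 293T cells treated 30 min with compound, then lysed; lysates centrifuged through 15–45% sucrose gradient to give polysome profiles.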

Saccharomyces cerevisiae [3] = test: Fold resistance, ratio of IC50 for Saccharomyces cerevisiae BY686 expressing ribosomal protein cyh2 and harboring mutation in rpl28 to IC50 Saccharomyces cerevisiae JB503; format: functional; method in brief: as §1
BT-474 = test: Anticancer activity against human BT474 cells after 24 hrs by [3H]thymidine incorporation assay; format: functional, cell-based
HCC1395 = test: Anticancer activity against human HCC1395 cells after 24 hrs by [3H]thymidine incorporation assay; format: functional, cell-based
Oryctolagus cuniculus = species: Oryctolagus cuniculus; test: Inhibition of translational activity in rabbit reticulocyte assessed as occurrence of ribosomal arrest at start codon at 200 uM by toeprinting assay; format: functional
Method in brief: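 Labelled rabbit β-globin mRNA incubated in rabbit reticulocyte lysate with inhibitor; mixture centrifuged through sucrose gradient, 80S fractions taken to isolate stalled ribosomes; primer extended by AMV reverse transcriptase toward stalled ribosome to map arrest site.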

HEK-293T [4] = test: Effect on polyribosome profiling in human HEK293T cells assessed as depletion of polysomes at 50 uM after 30 mins by spectrophotometry; format: functional, cell-based; method in brief: as §2
[5] = Inhibition of elF4A-mediated renilla luciferase translational activity at 0.02 to 5 uM in presence of EMCV IRES element
Saccharomyces cerevisiae [6] = test: Antimicrobial activity against Saccharomyces cerevisiae JB503; format: functional, organism-based; method in brief: as §1
Saccharomyces cerevisiae [7] = test: Antimicrobial activity against Saccharomyces cerevisiae J47alpha; format: functional, organism-based; method in brief: as §1
HeLa [8] = test: Inhibition of protein synthesis in human HeLa cells assessed as [35S]cysteine/methionine utilization after 2 hrs by scintillation spectroscopy; format: functional, cell-based
Method in brief: (§3)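 HeLa cells incubated 2 h with varying compound concentrations plus [³⁵S]cysteine/methionine (translation) or [³H]uridine (transcription). Protein synthesis: scintillation counting of TCA-precipitated protein on PVDF membrane. Transcription: scintillation counting of nucleic acids bound to GF/C glass fibre filter.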

[9] = target: Elongation factor 2 (Homo sapiens) (UniProt P13639); test: Inhibition of eEF2-mediated tRNA translocation assessed as decrease in tripeptide (Met-Phe-Phe) formation by TLC
MCF-10A = test: Anticancer activity against human MCF10A cells after 24 hrs by [3H]thymidine incorporation assay; format: functional, cell-based
[10] = Inhibition of elF4A-mediated renilla luciferase translational activity at 200 to 2000 nM in presence of HCV IRES element
Hs-578T = test: Anticancer activity against human Hs 578T cells after 24 hrs by [3H]thymidine incorporation assay; format: functional, cell-based
Saccharomyces cerevisiae [11] = test: Antimicrobial activity against Saccharomyces cerevisiae JB281; format: functional, organism-based; method in brief: as §1
[12] = Inhibition of [32P]deacetylated phe-tRNA binding to 60S ribosome E-site by footprinting assay
[13] = Effect on peptidyl transfer assessed as [35S]methionyl-puromycin formation by TLC
Saccharomyces cerevisiae [14] = test: Antimicrobial activity against Saccharomyces cerevisiae BY724 expressing ribosomal protein cyh2 and harboring mutation in rpl28; format: functional, organism-based; method in brief: as §1
HeLa [15] = test: Antiproliferative activity against human HeLa cells assessed as incorporation of [3H]thymidine in nuclear DNA at 2.5 uM after 24 hrs by scintillation counting; format: functional, cell-based
Method in brief: (§4)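 Each of three tumour cell lines incubated with compound at 2.5 μM for 24 h, then [³H]thymidine added to monitor DNA synthesis; initial proliferation screen.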

HCC2218 = test: Anticancer activity against human HCC2218 cells after 24 hrs by [3H]thymidine incorporation assay; format: functional, cell-based
Saccharomyces cerevisiae [16] = test: Antimicrobial activity against Saccharomyces cerevisiae BY686 expressing ribosomal protein cyh2 and harboring mutation in rpl28; format: functional, organism-based; method in brief: as §1
[17] = Binding affinity to 60S ribosome E-site by footprinting assay
Method in brief: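 DMS footprinting of salt-washed 80S ribosomes preincubated 5 min at room temperature with compound, DMS then 5 min at 37°C; rRNA primer extension with AMV reverse transcriptase and [α-³²P]TTP, sequencing gel. For K_D, 300 μl volume at 50 or 100 nM ribosomes titrated with increasing compound.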

Jurkat = test: Antiproliferative activity against human Jurkat cells assessed as incorporation of [3H]thymidine in nuclear DNA at 2.5 uM after 24 hrs by scintillation counting; format: functional, cell-based; method in brief: as §4
[18] = Effect on polyribosome profiling assessed as accumulation of 80S ribosomes after 15 mins by scintillation spectroscopy; format: functional
Method in brief: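 Capped [³²P]-labelled rabbit β-globin RNA incubated in rabbit reticulocyte lysate with compound for 15 min, then centrifuged through 10–35% sucrose gradient.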

Saccharomyces cerevisiae [19] = test: Antimicrobial activity against Saccharomyces cerevisiae J407alpha expressing ribosomal protein cyh2 and harboring mutation in rpl28; format: functional, organism-based; method in brief: as §1
MDA-MB-231 [20] = test: Anticancer activity against human MDA-MB-231 cells after 24 hrs by [3H]thymidine incorporation assay; format: functional, cell-based
MDA-MB-231 [21] = test: Antitumor activity against human MDA-MB-231 cells xenografted in nude mouse assessed as inhibition of tumor growth at 0.6 mg/kg, sc qd for 1 month administered post tumor implantation; format: functional, organism-based; design: dose 0.6 mg/kg
Method in brief: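 Two million MDA-MB-231 cells injected subcutaneously into female nude mice; once tumours palpable, compound 0.6 mg/kg or solvent given daily for one month; tumour growth followed.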

[22] = Inhibition of elF4A-mediated renilla luciferase translational activity at 0.02 to 5 uM in presence of CrPV IRES element
Saccharomyces cerevisiae [23] = test: Antimicrobial activity against Saccharomyces cerevisiae BY108; format: functional, organism-based; method in brief: as §1
Saccharomyces cerevisiae [24] = test: Antimicrobial activity against Saccharomyces cerevisiae BY740 expressing ribosomal protein cyh2 and harboring mutation in rpl28; format: functional, organism-based; method in brief: as §1
Saccharomyces cerevisiae [25] = test: Fold resistance, ratio of IC50 for Saccharomyces cerevisiae BY724 expressing ribosomal protein cyh2 and harboring mutation in rpl28 to IC50 for Saccharomyces cerevisiae BY108; format: functional; method in brief: as §1
[26] = target: Elongation factor 2 (Homo sapiens) (UniProt P13639); test: Inhibition of eEF2-mediated tRNA translocation assessed as inhibition of polyphenylalanine synthesis at 200 uM after 10 mins by scintillation counting
HeLa [27] = test: Inhibition of transcriptional activity in human HeLa cells assessed as [3H]uridine utilization after 2 hrs by scintillation counting; format: functional, cell-based; method in brief: as §3
MCF7 = test: Anticancer activity against human MCF7 cells after 24 hrs by [3H]thymidine incorporation assay; format: functional, cell-based
[28] = target: Elongation factor 2 (Homo sapiens) (UniProt P13639); test: Inhibition of eEF2-mediated tRNA translocation assessed as induction of dipeptide accumulation by TLC

Q: Which “Ratio IC50” value (Saccharomyces cerevisiae [1]) does the source give for C/C(=C\[C@H](C)C(=O)C[C@H](O)CC1CC(=O)NC(=O)C1)[C@@H]1OC(=O)/C=C/CC/C=C/C=C\[C@@H]1C [LACTIMIDOMYCIN] here?
A: The value was 241.

Q: What about the Activity (HCC1937) of the same molecule?
A: The Activity was “Active”.

Q: What about the Activity (HEK-293T [2]) of the same molecule?
A: The Activity was “Active”.

Q: What about the “Ratio IC50” value (Saccharomyces cerevisiae [3]) of the same molecule?
A: The value was 10.3.

Q: What about the Activity (BT-474) of the same molecule?
A: The Activity was “Active”.

Q: What about the Activity (HCC1395) of the same molecule?
A: Its Activity is “Active”.

Q: What about the inhibition (Oryctolagus cuniculus) of the same molecule?
A: Its inhibition is “Active”.

Q: And the Activity (HEK-293T [4])?
A: Its Activity is “Active”.

Q: What about the inhibition [5] of the same molecule?
A: Its inhibition is “Active”.

Q: What about the IC50 (Saccharomyces cerevisiae [6]) of the same molecule?
A: The IC50 was 58 nM.

Q: And the IC50 (Saccharomyces cerevisiae [7])?
A: The IC50 was 4.6 nM.

Q: And the IC50 (HeLa [8])?
A: Its IC50 is 37.8 nM.

Q: And the inhibition (HeLa [8])?
A: The inhibition was “Dose-dependent effect”.

Q: What about the inhibition [9] of the same molecule?
A: The inhibition was “Active”.

Q: What about the Activity (MCF-10A) of the same molecule?
A: The Activity was “Active”.

Q: What about the inhibition [10] of the same molecule?
A: Its inhibition is “Active”.

Q: And the Activity (Hs-578T)?
A: The Activity was “Active”.

Q: And the IC50 (Saccharomyces cerevisiae [11])?
A: The IC50 was 59 nM.

Q: And the inhibition [12]?
A: Its inhibition is “Active”.

Q: And the Activity [13]?
A: The Activity was “inactive”.

Q: What about the IC50 (Saccharomyces cerevisiae [14]) of the same molecule?
A: Its IC50 is 6530 nM.

Q: And the Activity (HeLa [15])?
A: Its Activity is “inactive”.

Q: And the Activity (HCC2218)?
A: The Activity was “Active”.

Q: What about the IC50 (Saccharomyces cerevisiae [16]) of the same molecule?
A: The IC50 was 596 nM.

Q: What about the Activity [17] of the same molecule?
A: The Activity was “Dose-dependent effect”.

Q: And the Kd [17]?
A: The Kd was 500 nM.

Q: And the Activity (Jurkat)?
A: Its Activity is “inactive”.

Q: What about the Activity [18] of the same molecule?
A: Its Activity is “Active”.

Q: And the IC50 (Saccharomyces cerevisiae [19])?
A: Its IC50 is 1110 nM.

Q: What about the Activity (MDA-MB-231 [20]) of the same molecule?
A: Its Activity is “Active”.

Q: And the Activity (MDA-MB-231 [21])?
A: Its Activity is “Active”.

Q: What about the inhibition [22] of the same molecule?
A: The inhibition was “Active”.

Q: And the IC50 (Saccharomyces cerevisiae [23])?
A: The IC50 was 488 nM.

Q: What about the IC50 (Saccharomyces cerevisiae [24]) of the same molecule?
A: The IC50 was 1210 nM.

Q: What about the “Ratio IC50” value (Saccharomyces cerevisiae [25]) of the same molecule?
A: Its value is 13.4.

Q: What about the inhibition [26] of the same molecule?
A: The inhibition was “Active”.

Q: And the IC50 (HeLa [27])?
A: Its IC50 is over 10000 nM.

Q: What about the Activity (MCF7) of the same molecule?
A: The Activity was “Active”.

Q: What about the inhibition [28] of the same molecule?
A: The inhibition was “Active”.
